FLuc inh counter = inhibits firefly luciferase, flagging false hits in luciferase inhibition screens. P08659. inhibition, % at 10 µM. hit rate 1.5% among 200,000. ATPLite firefly luciferase biochemical luminescence, 10 min;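 active means inhibition above about 50% when tested at 10 µM, limit read from the data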
FLuc act counter = affects firefly luciferase, flagging false hits in luciferase stimulation screens. ATPlite luciferase biochemical, luminescence, 10 min; 0 = ATP-free wells, 1 = DMSO control. P08659. 200,000 tested, under 10 active. activation factor at 10 µM;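 active means luciferase activation factor, scaled between plate controls, of at least 2 with compound at 10 µM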
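Assay system: Luciferase/luciferin detection reagent, cell-free biochemical luciferase assay / Also added: ATP substrate / Schedule: 10 min at ambient temperature / Measured by: luminescence measurement of luciferase light output / Benchmarks: low control with PBS replacing ATP, high control enzyme plus ATP without compound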
ABCG2 block = blocks JC-1 efflux by human ABCG2 transporter; inhibition, % at 6.6 µM; hit rate 0.1% among 190,000; AID 1325; IgMXP3 cells, flow cytometry;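 active means inhibition above 80%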;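 further: 0% = DMSO and 100% = nicardipine control wells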
Target sequence (Q9UNQ0 whole entry, looked up): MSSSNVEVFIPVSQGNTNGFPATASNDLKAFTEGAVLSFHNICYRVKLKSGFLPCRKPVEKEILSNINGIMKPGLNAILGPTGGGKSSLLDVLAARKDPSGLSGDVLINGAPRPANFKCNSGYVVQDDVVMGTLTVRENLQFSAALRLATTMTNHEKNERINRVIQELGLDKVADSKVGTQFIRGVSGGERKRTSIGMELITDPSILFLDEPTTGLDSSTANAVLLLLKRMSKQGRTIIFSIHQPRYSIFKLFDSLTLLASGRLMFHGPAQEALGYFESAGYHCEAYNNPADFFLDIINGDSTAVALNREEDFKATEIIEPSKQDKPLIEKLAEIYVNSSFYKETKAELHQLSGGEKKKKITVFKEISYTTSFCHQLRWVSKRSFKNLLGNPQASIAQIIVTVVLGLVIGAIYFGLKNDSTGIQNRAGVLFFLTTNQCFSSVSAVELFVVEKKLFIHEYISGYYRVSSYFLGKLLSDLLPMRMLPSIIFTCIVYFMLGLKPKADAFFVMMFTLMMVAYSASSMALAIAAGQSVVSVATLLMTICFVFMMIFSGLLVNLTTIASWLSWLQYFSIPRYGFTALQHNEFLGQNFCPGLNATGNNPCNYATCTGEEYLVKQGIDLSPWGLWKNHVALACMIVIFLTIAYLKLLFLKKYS
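System: two drug-resistant human cell lines, ABCG2 and ABCB1; controls: nicardipine high and DMSO low controls; times: 10 min exposure at 25 °C with rotation, no wash; detection: flow cytometry of retained JC-1 fluorescence; read-out basis: percent efflux inhibition, scaled nicardipine 100% to DMSO 0%; doses: one concentration, 6.6 µM final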
Diaphorase act = counter-screen for diaphorase-based assays: diaphorase activators and chemical reducers. Diaphorase/resazurin coupled assay, resorufin fluorescence, 16 min; stronger effect = higher value; 1 = vehicle wells, 0 = NADH-free wells. activation factor at 20 µM. hit rate 0.005% among 190,000;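 active means diaphorase activity raised at least twofold by the compound at 20 µM; inactive means activation factor below 2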
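Measured by – red resorufin fluorescence at 544/590 nm excitation/emission · Test system – Clostridium kluyveri diaphorase, purified enzyme · Incubation – reaction time 16 min, room temperature · Buffer or medium – 50 mM HEPES pH 7.4 with 4.542 mM MgCl2, 0.005% Tween 20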
ABCB1 block = blocks JC-1 efflux by human ABCB1 transporter; CCRF-Adr cells, flow cytometry; hit rate 0.067% among 190,000; P08183; inhibition, % at 6.6 µM; in the data active means inhibition above about 40%;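 further: 0% = vehicle and 100% = reference inhibitor; higher value means more JC-1 retained so stronger ABCB1 efflux block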
ABCB6 inh 2 = inhibitors of human ABC transporter ABCB6; K562-ABCB6 porphyrin accumulation, flow cytometry, 1 h; stronger effect = lower value; fluorescence ratio to DMSO, % at 10 µM; hit rate 0.19% among 360,000;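 active means fluorescence ratio to DMSO below 75%, the collection mean minus 3 SD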;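 further: signal is porphyrin accumulated inside mitochondria; 100% equals median channel fluorescence of DMSO control wells; lower ratio means ABCB6 inhibition with less porphyrin fluorescence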
ABCB6 blocker 1 = human ABCB6 transporter inhibition; shares compounds with ABCB6 inh 2; K562-ABCB6 porphyrin accumulation, flow cytometry, 1 h; stronger effect = lower value; ratio response (% of DMSO), % at 10 µM; 700 tested, under 10 active; AID 602430;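 active means repeat-averaged ratio response below 75% of DMSO, the collection mean minus 3 SD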;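 further: median porphyrin fluorescence at 575 nm with 488 nm excitation from mitochondria; lower ratio means less porphyrin signal so ABCB6 inhibition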
K562 vector FC = counter-screen for ABCB6 inhibitors: effect in vector-only K562 cells. shares compounds with ABCB6 inh 2. K562 empty-vector cells, flow cytometry fluorescence, 1 h. percent response (fluorescence), % at 100 µM. 25 tested, under 10 active. AID 624484;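 active means compounds whose half-maximal effective concentration is below 100 µM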
Active calls of the source: *; / = no result shown. The entries come from a sample that favours hits as a whole.

SMILES | FLuc inh counter | FLuc act counter | ABCG2 block | Diaphorase act | ABCB1 block | ABCB6 inh 2 | ABCB6 blocker 1 | others
CC(C)(CNC(=O)c1ccc(S(=O)(=O)Nc2cccc(C(F)(F)F)c2)cc1)N1CCOCC1 | / | / | / | / | / | 72* | 102
CCOC(=O)C1CCN(C(=O)CCc2nnc3ccc(N4CCC(C)CC4)nn23)CC1 | / | / | / | / | / | 99 | 100
CCC(O)c1cnc(OCc2ccccc2)nc1OCc1ccccc1 (centres undefined) | / | / | / | / | / | 96 | /
COc1cccc(C2CC(c3cccs3)=NN2C(=O)CSc2nc3ccccc3o2)c1OC (centres undefined) | -3 | 1 | 4 | 0.9 | 1 | 70* | 97
CN1CCN(C(=O)c2ccc(-c3nn(C)c(=O)c4ccccc34)cc2)CC1 | / | / | / | / | / | 97 | /
O=C(c1cnc(Cc2c[nH]c3ccccc23)c(I)c1)N1CCN(Cc2ccccc2)CC1 | / | / | / | / | / | 84 | /
CC1(C(=O)NS(=O)(=O)c2cccc(Cl)c2)CCN1C(=O)Cc1ccc(Cl)cc1Cl (centres undefined) | / | / | / | / | / | 95 | /
O=C(N/N=C/c1ccco1)c1ccc(OCc2ccccc2)cc1 | / | / | / | / | / | 99 | /
CC(=O)Nc1ccc(S(=O)(=O)N(C)CC(=O)OC(C)C(=O)NC2CCCCC2)cc1 (centres undefined) | / | / | / | / | / | 98 | /
CCc1nnc(NC(=O)c2nc(S(=O)(=O)Cc3ccc(C)cc3)ncc2Cl)s1 | / | / | / | / | / | 101 | / | K562 vector FC=229
Cc1nn(CCC#N)c(N)c1C1(O)C(=O)Nc2c(Cl)cc(Cl)cc21 (centres undefined) | / | / | / | / | / | 13* | 96
CCc1nnc(NC(=O)c2nc(S(=O)(=O)Cc3ccccc3)ncc2Cl)s1 | / | / | / | / | / | 84 | / | K562 vector FC=244
Cc1ccc(CS(=O)(=O)c2ncc(Cl)c(C(=O)Nc3ccc(OC(F)F)cc3)n2)cc1 | / | / | / | / | / | 62* | / | K562 vector FC=310
COc1ccccc1C=NN=C(N)C(N)=NN=Cc1ccccc1OC | / | / | / | / | / | 92 | /
Cc1nnc(NC(=O)c2nc(S(=O)(=O)Cc3ccccc3C)ncc2Cl)s1 | / | / | / | / | / | 108 | / | K562 vector FC=237
COc1ccc(C=C2SC(=S)NC2=O)cc1 | / | / | / | / | / | 101 | /
Cc1cc2c(C)nc(Cc3ccccc3)nc2o1 | 1 | 1 | 8 | 0.9 | 2 | 9.0* | 99
CC1(C(=O)NS(=O)(=O)c2cccs2)CCN1C(=O)C1(c2ccccc2)CCCC1 (centres undefined) | / | / | / | / | / | 72* | 96
CCCCN(C(=O)c1cc(-c2ccncc2)nc2ccccc12)c1c(N)n(CC(C)C)c(=O)[nH]c1=O | / | / | / | / | / | 51* | 100
Cc1cccc(CS(=O)(=O)c2ncc(Cl)c(C(=O)Nc3nnc(C(C)C)s3)n2)c1 | / | / | / | / | / | 103 | / | K562 vector FC=241
Cc1ccc(Nc2nc(-c3cccnc3)nc3ccccc23)cc1 | / | / | / | / | / | 71* | 98
COc1cccc(N2CCN(C(=O)CC(C)(C)CC3=NS(=O)(=O)c4ccccc4N3)CC2)c1 | / | / | / | / | / | 14* | 100
CC(=O)Oc1ccc(C(=O)Nc2ccc(C3(C#N)CCCC3)cc2)cc1 | / | / | / | / | / | 98 | /
CC(C)c1nnc(NC(=O)c2nc(S(=O)(=O)Cc3ccc(F)cc3)ncc2Cl)s1 | / | / | / | / | / | 80 | / | K562 vector FC=250
CCOc1ccccc1NC(=O)c1nc(S(=O)(=O)Cc2cccc(C)c2)ncc1Cl | / | / | / | / | / | 41* | / | K562 vector FC=269
SMILES | FLuc inh counter | FLuc act counter | ABCG2 block | Diaphorase act | ABCB1 block | ABCB6 inh 2 | ABCB6 blocker 1 | others
O=C(COC(=O)c1cc(Cl)ccc1O)NCC1CCCO1 (centres undefined) | / | / | / | / | / | 99 | /
O=C(COc1ccccc1)Nc1nnc(S(=O)(=O)Nc2ccccc2)s1 | / | / | / | / | / | 102 | /
CC(=O)c1ccc(NC(=O)CN2CCN(S(=O)(=O)c3ccc4c(c3)OCCO4)CC2)cc1 | / | / | / | / | / | 98 | /
O=C(CSc1nnc2c(Cl)cc(C(F)(F)F)cn12)N(Cc1ccccc1)Cc1ccccc1 | -9 | 1.1 | 3 | 0.8 | 1 | 74* | 97
CC(=O)Nc1ccc(NC(=O)c2nc(S(=O)(=O)Cc3ccccc3)ncc2Cl)cc1 | / | / | / | / | / | 70* | / | K562 vector FC=280
O=C(c1ccco1)N1CCC(c2nc3c(nnn3Cc3c(Cl)cccc3Cl)c(=O)[nH]2)CC1 | / | / | / | / | / | 97 | 103
CCC/C(C#Cc1ccsc1)=C1/c2ccccc2C(=O)N1c1ccccc1 | / | / | / | / | / | 94 | /
Cn1c(SCC(=O)Nc2ccc(N3CCOCC3)cc2)nnc1-c1ccccc1 | 15 | 0.9 | 4 | 0.9 | 0 | 103 | /
CC(C)(C)c1ccc(Cn2nnc3c(=O)[nH]c(C4CCN(C(=O)Cc5cccs5)CC4)nc32)cc1 | -5 | 1 | 2 | 0.7 | 1 | 68* | 96
CC1(C(=O)NS(=O)(=O)c2cccc(C#N)c2)CCN1C(=O)CCc1ccccc1 (centres undefined) | / | / | / | / | / | 99 | 101
CCc1nnc(NC(=O)c2nc(S(=O)(=O)Cc3cccc(C)c3)ncc2Cl)s1 | / | / | / | / | / | 108 | / | K562 vector FC=220
COc1ccc(C(=O)NC2=NCCS2)cc1 | / | / | / | / | / | 74* | 97
Cc1cccc(NC(=O)c2cc(NC(=O)CCCC(=O)O)ccc2Cl)n1 | -6 | 1.1 | 2 | 0.9 | 0 | 53* | 102

Screens: PubChem, several laboratories
